Results of several laboratories.
Compare with care: the assays were run in different laboratories.
Target: Mitogen-activated protein kinase kinase kinase 1 (MAP3K1, Homo sapiens, UniProt Q13233)

| Compound | read-out | mode | method | tested at | measurement | result |
| --- | --- | --- | --- | --- | --- | --- |
| CC1CCCN1c1nccc(-c2cnn3ncccc23)n1 (stereo not shown) | binding | – | – | 1 µM | remaining binding | 87% |
| CS(=O)(=O)NCC[C@H](NC(=O)c1cncc2c1cnn2-c1ccc(F)cc1)c1ccnc(S(C)(=O)=O)c1 | cell-free assay | – | competition with immobilised ligand | 1 µM | remaining binding | 100% |
| FC(F)(F)Oc1cccc(-c2cnc3ccc(-c4ccncc4)nn23)c1 | enzyme activity | inhibitor | radiometric | 1 µM | activity vs control | 94% |
| COc1cc(Nc2cnc(C#N)c(O[C@H](C)CN(C)C)n2)ncc1-c1cnn(C)c1 | enzyme activity | inhibitor | radiometric | 1 µM | remaining activity | 92% |
| Cn1c(=O)n(-c2ccc(C(C)(C)C#N)cc2)c2c3cc(-c4cnc5ccccc5c4)ccc3ncc21 | enzyme activity | inhibitor | – | 10 µM | remaining activity | 67% |
| Nc1ncnc2occ(-c3ccc(NC(=O)Nc4cc(C(F)(F)F)ccc4F)cc3)c12 | cell-free assay | inhibitor | – | 20 µM | remaining signal | 6.9% |
| CC(C)(O)[C@H]1CC[C@H](Nc2ccc3ncc(-c4cccc(C(F)(F)F)c4)n3n2)CC1 | enzyme activity | inhibitor | – | 1 µM | remaining activity | 99% |
| O=C(Nc1cnn(-c2csc(C(=O)NC3COC3)c2)c1)Nc1c(F)cccc1Cl | enzyme activity | inhibitor | – | 5 µM | remaining activity | 98.7% |
| CN(C)C(=O)Cn1cc(-c2nc([C@@](C)(c3ccc(-c4cnc(N)nc4)cc3)C3CC3)no2)cn1 | cell-free assay | – | competition with immobilised ligand | 1 µM | remaining binding | 90% |
| Cc1sc(C(=O)NC2COC2)cc1-n1cc(NC(=O)Nc2c(F)cccc2Cl)cn1 | enzyme activity | inhibitor | – | 10 µM | remaining activity | 94.5% |
| CC(C)(C)c1nc2c(s1)c1nc(N)ncc1c1ccc(NS(=O)(=O)c3c(F)cccc3F)c(F)c12 | enzyme activity | inhibitor | radiometric | 1 µM | remaining activity | 90% |
| Oc1cccc(-c2nc(N3CCOCC3)c3oc4ncccc4c3n2)c1 | enzyme activity | inhibitor | – | 10 µM | remaining activity | 97% |
| COc1cc(/C=C/C(=O)CC(=O)/C=C/c2ccc(O)c(OC)c2)ccc1O | enzyme activity | inhibitor | – | 1 µM | activity vs control | 89% |
| CC(C)(C)c1nc(-c2cccc(NS(=O)(=O)c3c(F)cccc3F)c2F)c(-c2ccnc(N)n2)s1 | enzyme activity | inhibitor | radiometric | 1 µM | remaining activity | 84% |
| CN(C)C(=O)Cn1cc(-c2nc(C3(c4ccc(-c5cnc(N)nc5)cc4)CC3)no2)cn1 | cell-free assay | – | competition with immobilised ligand | 1 µM | remaining binding | 77% |
| Cc1ccc(C(=O)Nc2ccc(CN3CCN(C)CC3)c(C(F)(F)F)c2)cc1C#Cc1cnc2cccnn12 | enzyme activity | inhibitor | – | 23.5 nM | remaining activity | 82% |
